Results published in ChEMBL document CHEMBL4364291, “Benzylideneacetone Derivatives Inhibit Osteoclastogenesis and Activate Osteoblastogenesis Independently Based on Specific Structure-Activity Relationship” (J Med Chem, 2019).
Active and inactive are the calls of the source. The calls are words filed in the database; no cut-off is given here.

Columns and labels:
[1] = Inhibition of M-CSF/RANKL-induced osteoclast differentiation in C57BL/6 mouse bone marrow macrophage assessed as reduction in multinucleated TRAP+ cells incubated for 6 days with fresh media replacement on day 3 and measured on day 6 by TRAP staining-based microscopic analysis; type: functional, cell-based; details: C57BL/6, BMDM
Outline: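 BMM came from femur and tibia marrow of 5–8-week-old male C57BL/6 mice and were purified over lymphocyte separation medium. Cells, 1 × 10^5 per well, were grown in α-MEM/10% FBS with M-CSF (60 ng/mL) and RANKL (150 ng/mL) for 6 d, medium changed day 3. Compound range was 0.01−100 μM. TRAP+ multinucleated cells were counted on day 6.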

MC3T3-E1 [2] = experiment: Osteo-blastogenic activity in mouse MC3T3-E1 cells assessed as stimulation of ALP activity at 10 uM supplemented with fresh medium every 3 to 4 days and measured after 14 days relative to control; type: functional
Outline: (§1)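 MC3T3-E1 subclone 4 osteoblastic cells were grown in α-MEM at 37 °C under 5% CO2 with compound present during differentiation. ALP activity was read 14 d after induction and expressed as % of untreated cells. Values are mean ± SD of three independent experiments.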

MC3T3-E1 [3] = experiment: Osteo-blastogenic activity in mouse MC3T3-E1 cells assessed as stimulation of ALP activity at 50 uM supplemented with fresh medium every 3 to 4 days and measured after 14 days relative to control; type: functional; outline: as §1
Mus musculus [4] = experiment: Antiosteoporotic activity in ddY mouse model of OVX-induced osteoporosis assessed as increase in femur bone mineral density at 10 mg/kg, po administered once daily via gavage for 4 weeks by microcomputed tomographic analysis; type: functional, organism-based
Outline: (§2)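 Female ddY mice were ovariectomized. Oral gavage began 1 week after surgery and ran once daily for 28 d. Vehicle was 300 μL PBS containing 0.5% (v/v) DMSO, also given to sham and OVX controls. Mice were then euthanized and femur and tibia fixed for CT imaging. Values are mean ± SD of four mice.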

Mus musculus [5] = experiment: Antiosteoporotic activity in ddY mouse model of OVX-induced osteoporosis assessed as increase in ratio of bone volume/trabecular volume in femur bone at 10 mg/kg, po administered once daily via gavage for 4 weeks by microcomputed tomographic analysis; type: functional, organism-based; outline: as §2
Mus musculus [6] = experiment: Antiosteoporotic activity in ddY mouse model of OVX-induced osteoporosis assessed as increase in cross-sectional thickness in femur bone at 10 mg/kg, po administered once daily via gavage for 4 weeks by microcomputed tomographic analysis; type: functional, organism-based; outline: as §2
Mus musculus [7] = experiment: Antiosteoporotic activity in ddY mouse model of OVX-induced osteoporosis assessed as increase in trabecular number in femur bone at 10 mg/kg, po administered once daily via gavage for 4 weeks by microcomputed tomographic analysis; type: functional, organism-based; outline: as §2
Mus musculus [8] = experiment: Antiosteoporotic activity in ddY mouse model of OVX-induced osteoporosis assessed as increase in trabecular thickness in femur bone at 10 mg/kg, po administered once daily via gavage for 4 weeks by microcomputed tomographic analysis; type: functional, organism-based; outline: as §2
Mus musculus [9] = experiment: Antiosteoporotic activity in ddY mouse model of OVX-induced osteoporosis assessed as reduction in trabecular separation in femur bone at 10 mg/kg, po administered once daily via gavage for 4 weeks by microcomputed tomographic analysis; type: functional, organism-based; outline: as §2
Mus musculus [10] = experiment: Antiosteoporotic activity in ddY mouse model of OVX-induced osteoporosis assessed as increase in new bone volume in femur bone at 10 mg/kg, po administered once daily via gavage for 4 weeks by microcomputed tomographic analysis; type: functional, organism-based; outline: as §2
[11] = molecular target: Isopentenyl-diphosphate Delta-isomerase 1 (Rattus norvegicus, UniProt O35760); experiment: Inhibition of isopentenyl diphosphate isomerase in Sprague-Dawley rat liver S100 fraction preincubated for 10 min followed by MVA addition by HPLC analysis
Isopentenyl-diphosphate Delta-isomerase 1, sequence (O35760 whole entry): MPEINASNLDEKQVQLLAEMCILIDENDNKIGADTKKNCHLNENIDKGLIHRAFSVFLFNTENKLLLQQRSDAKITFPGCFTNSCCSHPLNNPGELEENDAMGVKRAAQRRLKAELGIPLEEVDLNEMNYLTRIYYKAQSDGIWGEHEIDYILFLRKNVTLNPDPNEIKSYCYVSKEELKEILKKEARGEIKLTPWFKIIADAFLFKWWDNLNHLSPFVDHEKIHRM

MC3T3-E1 [12] = experiment: Osteo-blastogenic activity in mouse MC3T3-E1 cells assessed as stimulation of ALP activity at 1 uM supplemented with fresh medium every 3 to 4 days and measured after 14 days relative to control; type: functional; outline: as §1
BMDM [13] = experiment: Inhibition of RANKL-induced osteoclastogenesis in C57BL/6 mouse bone marrow macrophages assessed as increase in NFkappaB expression at 10 uM measured over 5 days by Western blot analysis; type: functional, cell-based
Outline: (§3)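 C57BL/6 BMM were grown with M-CSF plus RANKL over the course of osteoclastogenesis, treated at 0.5 or 10 μM. NF-κB and NFATc1 were followed by Western blot. The negative control was M-CSF only.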

BMDM [14] = experiment: Inhibition of RANKL-induced osteoclastogenesis in C57BL/6 mouse bone marrow macrophages assessed as reduction in NFATc1 expression at 10 uM measured over 5 days by Western blot analysis; type: functional, cell-based; outline: as §3
BMDM [15] = experiment: Effect on NFkappaB expression in M-CSF induced C57BL/6 mouse bone marrow macrophages at 10 uM measured over 5 days by Western blot analysis; type: functional, cell-based
Outline: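 C57BL/6 BMM were proliferated with M-CSF alone without RANKL and treated at 0.5 or 10 μM. NF-κB expression was followed over time by Western blot.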

BMDM [16] = experiment: Suppression of NFATc1 expression in M-CSF induced C57BL/6 mouse bone marrow macrophages at 10 uM measured over 5 days by Western blot analysis; type: functional, cell-based
Outline: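 C57BL/6 BMM were kept proliferating with M-CSF in the absence of RANKL and treated with compound (0.5 or 10 μM). NFATc1 expression was followed over the culture period by Western blot.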

[17] = Cytotoxicity against mouse RAW264.7 cells after 24 hrs by MTT assay; type: cell-based; details: read-out: LD50
Outline: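 RAW264.7 macrophages (preosteoclast line) were kept in DMEM at 37 °C under 5% CO2 and tested without RANKL. MTT read-out of growth and survival, expressed as LD50.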

HCT-116 = experiment: Antiproliferative activity against human HCT116 cells after 24 hrs by MTT assay; type: functional; details: HCT-116, 24 h, read-out: LD50 (the source's name)
Outline: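 Cells were maintained in DMEM at 37 °C under 5% CO2. Growth and survival were estimated by MTT assay, and the value is reported as LD50.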

[18] = Toxicity in ddY mouse model of OVX-induced osteoporosis assessed as increase in body weight at 10 mg/kg, po administered once daily via gavage for 4 weeks measured 5 weeks post OVX-challenge; type: organism-based; details: in vivo, 840 h
Outline: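 Dosing of ddY mice began one week after ovariectomy: compound in 300 μL of 0.5% (v/v) DMSO-containing PBS by gavage once daily for 28 d. OVX and sham controls received vehicle. Body weight was compared with sham control 5 weeks after OVX.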

Row | SMILES | IC50 [1] [µM] | Activity (MC3T3-E1 [2]) [%] | Activity (MC3T3-E1 [3]) [%] | other results
1 | CC(=O)/C=C/c1ccc(O)c(F)c1 | 8.3 | 100 | 100 | –
2 | O=C(/C=C/c1ccc(O)c(O)c1)O[C@@H]1C[C@@](O)(C(=O)O)C[C@@H](O)[C@@H]1O | 48 | 120 | 170 | –
3 | NCCCC(O)(P(=O)(O)O)P(=O)(O)O [ALENDRONATE SODIUM] | 3.7 | – | – | Activity (Mus musculus [4]): Active; Activity (Mus musculus [5]): Active; Activity (Mus musculus [6]): Active; Activity (Mus musculus [7]): Active; Activity (Mus musculus [8]): inactive; Activity (Mus musculus [9]): Active; Activity (Mus musculus [10]): Active; IC50 [11]: 1.7 µM
4 | O=C(O)/C=C/c1ccccc1 [CINNAMIC ACID] | > 100 | 100 | 110 | –
5 | CC(=O)/C=C/c1ccc(O)cc1 | 32 | 110 | 150 | –
6 | COC(=O)Cc1ccc(O)c(O)c1 | 80 | 100 | 130 | –
7 | CC(=O)/C=C/c1ccc(OCc2ccccc2)c(O)c1 | 19 | 130 | 140 | –
8 | CC(=O)/C=C/c1ccc(C)c(O)c1 | 5.9 | 100 | 130 | –
9 | O=C(O)Cc1ccccc1 [PHENYLACETIC ACID] | > 100 | 120 | 110 | –
10 | O=C(O)c1ccc(O)c(O)c1 [PROTOCATECHUIC ACID] | 89 | 100 | 140 | –
11 | CC(=O)/C=C/c1ccc(F)c(O)c1 | 15 | 100 | 100 | –
12 | Cc1ccc(/C=C/C(N)=O)cc1O | 15 | 110 | 120 | –
13 | CC(=O)/C=C/c1ccc(OC(C)C)c(O)c1 | 24 | 100 | 94 | –
14 | CC[C@H](C)[C@H](NC(=O)[C@H](CCC(=O)O)NC(=O)[C@H](CO)NC(=O)[C@@H](NC(=O)[C@@H](N)CO)C(C)C)C(=O)N[C@@H](CCC(N)=O)C(=O)N[C@@H](CC(C)C)C(=O)N[C@@H](CCSC)C(=O)N[C@@H](Cc1cnc[nH]1)C(=O)N[C@@H](CC(N)=O)C(=O)N[C@@H](CC(C)C)C(=O)NCC(=O)N[C@@H](CCCCN)C(=O)N[C@@H](Cc1cnc[nH]1)C(=O)N[C@@H](CC(C)C)C(=O)N[C@@H](CC(N)=O)C(=O)N[C@@H](CO)C(=O)N[C@@H](CCSC)C(=O)N[C@@H](CCC(=O)O)C(=O)N[C@@H](CCCNC(=N)N)C(=O)N[C@H](C(=O)N[C@@H](CCC(=O)O)C(=O)N[C@@H](Cc1c[nH]c2ccccc12)C(=O)N[C@@H](CC(C)C)C(=O)N[C@@H](CCCNC(=N)N)C(=O)N[C@@H](CCCCN)C(=O)N[C@@H](CCCCN)C(=O)N[C@@H](CC(C)C)C(=O)N[C@@H](CCC(N)=O)C(=O)N[C@@H](CC(=O)O)C(=O)N[C@H](C(=O)N[C@@H](Cc1cnc[nH]1)C(=O)N[C@@H](CC(N)=O)C(=O)N[C@@H](Cc1ccccc1)C(=O)O)C(C)C)C(C)C [TERIPARATIDE] | – | – | – | Activity (MC3T3-E1 [12]): 140%
15 | C=CCOc1ccc(/C=C/C(C)=O)cc1O | 18 | 120 | 140 | –
16 | COC(=O)c1ccc(O)c(O)c1 [METHYL PROTOCATECHUATE] | 78 | 110 | 100 | –
17 | O=C(O)Cc1ccc(O)c(O)c1 [3,4-DIHYDROXYPHENYLACETIC ACID] | 75 | 120 | 170 | –
18 | NC(=O)/C=C/c1ccc(F)c(O)c1 | 25 | 110 | 120 | –
19 | O=C(O)/C=C/c1ccc(O)c(O)c1 [CAFFEIC ACID] | 41 | 120 | 130 | –
20 | O=Cc1ccc(O)c(O)c1 [PROTOCATECHUALDEHYDE] | 15 | 110 | 140 | –
21 | O=C(/C=C/c1ccc(O)c(O)c1)O[C@@H]1C[C@](O)(C(=O)O)C[C@@H](O)[C@H]1O [CHLOROGENIC ACID] | 86 | 110 | 150 | –
22 | COc1cc(/C=C/C(C)=O)ccc1O [DEHYDROZINGERONE] | 7.5 | 110 | 600 | inhibition (BMDM [13]): Active; inhibition (BMDM [14]): Active; Activity (BMDM [15]): inactive; Activity (BMDM [16]): Active; Activity (Mus musculus [4]): Active; Activity (Mus musculus [5]): Active; Activity (Mus musculus [6]): Active; Activity (Mus musculus [7]): Active; Activity (Mus musculus [8]): Active; Activity (Mus musculus [9]): Active; Activity (Mus musculus [10]): Active; CC50 at 24 h [17]: > 5000 µM; CC50 (HCT-116): 310 µM; Activity [18]: Toxic
